Efflux pump mplx: blocks antifungal efflux pumps in multiplex yeast assay | AID 485275 | 330,000 tested, 0.44% active | inhibition, % at 10 µM | S. cerevisiae Candida pump triplex, Nile Red efflux;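 active = plate passing quality check with inhibition over a set limit, or well fluorescence over plate mean plus 4 SD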;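 also: Nile Red retained in pooled yeast measured as flow cytometry median fluorescence; higher means more Nile Red kept so more efflux inhibition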
T cruzi repl: T. cruzi replication inhibition; T. cruzi beta-gal in NIH3T3, luminescence, 90 h; inhibition, % (no concentration beside the values); 300,000 tested, 1.4% active; AID 1885;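 active = mean inhibition across valid replicates above about 55%, limit read from the data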;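 also: signal also drops with host cell toxicity which is not excluded here; higher percent means less beta-gal luminescence so fewer parasites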
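Assay system: NIH/3T3 fibroblasts plus reporter T. cruzi. Amount: NIH/3T3 cells, 5,000 per well. Buffer or medium: DMEM, 2% fetal bovine serum. Doses: compound pinned at 50 nL/well, DMSO. Schedule: ≥90 h infection period, 3 h prior cell attachment. Signal: luminescent β-galactosidase signal after 60 min lysis. Read-out: parasite load inhibition, %.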
CSC inhib: cancer stem cell inhibition; cancer stem cell-like cells viability, luminescence; inhibition, % at 7.5 µM; 300,000 tested, 1.1% active; in the data active = inhibition above about 75%; tested in HMLE shEcad cells
WT yeast gro inh: growth inhibition of WT yeast, mitochondrial fusion screen; mitochondrial fusion phenotypic screen, WT strain; inhibition, % at 10 µM; 190,000 tested, 2.1% active; in the data active = inhibition above about 58%; tested in S. cerevisiae
Mot1-301 SUMO: inhibitors of SUMOylation pathway: yeast Mot1-301 growth rescue. S. cerevisiae Mot1-301 growth rescue, ATP luminescence, 38.5C; percent above DMSO median, 100 means doubled. growth rescue, % at 18.8 µM. 320,000 tested, 1% active. AID 2716;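 active = every valid replicate shows activation above 250% relative to neutral control wells; inactive = the rest, any valid replicate at or below 250%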
Beta cell apopt: blocks beta cell apoptosis | protection from apoptosis, % (concentration not given with the values) | INS-1E cytokine-induced death, ATP luminescence, 48 h; percent of positive-control rescue, neutral wells zero | 300,000 tested, 0.8% active;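 active = Every replicate reaches about 75%, or at least half do and their mean reaches it too, limit read from the data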;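 also: higher means more ATP so stronger rescue from cytokine killing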
Mot1 SUMO dose: yeast SUMO pathway inhibition in dose response | shares compounds with Mot1-301 SUMO | S. cerevisiae Mot1-301 galactose growth, ATP luminescence, 24 h; -100 = growth of slx-deleted rescue strain | growth activity, percent, % at 42 µM | 2,300 tested, under 10 active;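 active = Signal drops as the depositor expects, and the fitted half-maximal dose is no more than ten times the top valid tested dose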;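 also: more negative values mean stronger growth rescue toward the control strain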
Numbers stand for hits; n = inactive; x = no result shown; + = active, no number. Rows were chosen to be rich in hits. Some 4.8% of all compounds tested hit in one or more screens of this group.

SMILES	Efflux pump mplx	T cruzi repl	CSC inhib	WT yeast gro inh	Mot1-301 SUMO	Beta cell apopt	Mot1 SUMO dose
CCN(CC)CCOc1ccccc1C(C)=O	n	n	n	n	n	n	x
COc1ccc(C(=S)N2CCN(c3cccc(Cl)c3)CC2)cc1	n	n	n	x	n	n	x
CC(=O)NC1(c2ccccc2)CCN(c2cc(C)nc(-c3ccccc3)n2)CC1	n	n	n	n	n	n	x
CCOC(=O)C1=C(COC(=O)CCNS(=O)(=O)c2ccc(C)c(C)c2)NC(=O)NC1C (stereo not given)	n	x	x	x	n	n	x
COc1cc(/C=N/NC(=O)c2cccnc2)ccc1OCC(=O)N1CCOCC1	n	n	n	n	768	x	n
CC1(C)NC(=O)N(CC(O)COc2cccc(F)c2)C1=O (stereo not given)	n	n	n	n	n	n	x
O=C(Oc1ccccc1N1C(=O)C2CC=CCC2C1=O)c1ccc(Br)cc1 (stereo not given)	n	n	n	n	549	n	n
COc1cc(/C=N/NC(=O)c2ccncc2)ccc1OC(=O)c1ccco1	n	n	x	x	404	n	n
Cc1ccc(-c2nnc(SCC#N)n2N)cc1	n	n	x	n	+	n	n
Cc1cccc(N=Cc2[nH]c3ccc(Br)c(Cl)c3c2O)c1	n	x	n	n	n	n	x
C[C@@]12C(=O)Nc3ccc(F)cc3C(=O)N1[C@H]1c3ccccc3OC[C@@H]1[C@@H]2c1ccccc1	n	x	n	x	+	n	n
O=C(NC(Cc1ccccc1)C(=O)O)/C(=C\c1ccc(Cl)cc1)NC(=O)c1ccco1 (stereo not given)	n	n	n	x	n	n	x
O=C(c1cccs1)N1CCC(c2nc3c(nnn3Cc3ccccc3Cl)c(=O)[nH]2)CC1	n	n	n	x	n	x	x
CC(=O)Oc1cccc(C(=O)Nc2ccc(NC(=O)c3cccs3)cc2)c1	n	n	n	x	n	n	x
O=C(Nc1ccc(NC(=O)c2cccc([N+](=O)[O-])c2)cc1)c1cccc([N+](=O)[O-])c1	n	n	n	x	n	n	x
Cc1nn(CC(N)=O)c(=O)c2ccccc12	n	58	n	n	482	n	n
COc1cccc(CNC(=O)Cn2ccc3cc(S(=O)(=O)N4CCCCCC4)ccc32)c1OC	n	n	n	x	n	n	x
CC1(C)CC(=O)C=C(OC(=O)c2ccc(Cl)cc2)C1	n	n	x	n	470	n	n
COc1cccc(C=Nc2ccc3c(c2)CCC3)c1O	n	n	n	x	n	x	x
O=C(CC1(CC2=NS(=O)(=O)c3ccccc3N2)CCCC1)NCCc1ccccc1	n	n	n	x	614.0	n	n
Nc1ccc(C2(c3ccc(N)cc3)OC(=O)c3ccccc32)cc1	n	n	n	x	497	n	n
CCCCn1nnc(NC(=O)c2sc3cc(Cl)ccc3c2Cl)n1	n	n	n	n	n	n	x
COc1ccccc1NC(=O)N1CCN(C(=O)Nc2ccccc2OC)CC1	n	n	n	x	+	n	n
CC1(C)Oc2ccc3ccc(=O)oc3c2/C(=C/Nc2ccc(O)cc2)C1=O	n	n	n	n	984	n	n
COc1ccc(OCC(O)CN2C(=O)NC(C)(C)C2=O)cc1 (stereo not given)	n	n	n	n	+	n	n
SMILES	Efflux pump mplx	T cruzi repl	CSC inhib	WT yeast gro inh	Mot1-301 SUMO	Beta cell apopt	Mot1 SUMO dose
CC(=O)Oc1cccc(N2C(=O)c3ccc(C(=O)Nc4c[nH]c(=O)[nH]c4=O)cc3C2=O)c1	n	n	n	n	554	n	n
Cc1ccccc1C(=O)NN(C)c1nc2ccccc2nc1C(F)(F)F	n	n	x	n	+	n	n
Cn1nnnc1Sc1ncnc2scc(-c3cccc(C(F)(F)F)c3)c12	n	x	x	x	n	n	x
CCOc1ccc(C2C3=C(CCCC3=O)Nc3nc(C(F)(F)F)nn32)cc1OC (stereo not given)	n	n	n	n	n	n	x
Cn1c(Cn2nnc3ccccc32)nnc1SCC(=O)c1ccc(F)cc1	n	n	n	n	785.2	n	n
O=S(=O)(c1ccc(Cl)cc1)N1CCC(N2CCOCC2)CC1	n	n	n	n	n	n	x
CC(C)CNc1cc(=O)n(C)c(=O)n1C	n	n	n	n	392.0	n	n
Cc1ccnc2nc(C(=O)OCC(=O)NCc3cccc(Cl)c3)nn12	n	x	n	x	n	n	x
CC(NC(=O)c1ccccc1F)c1nnc(SCC(=O)NC2CCCCC2)n1C (stereo not given)	n	n	n	x	n	n	x
NC(=O)CC(NC(=O)Cc1cccc2ccccc12)c1ccc(NCCCN2CCCC2=O)c([N+](=O)[O-])c1 (stereo not given)	n	n	n	x	+	n	n
CCn1c(SCC(=O)NC2CCCCC2)nnc1C(C)NC(=O)c1ccccc1F (stereo not given)	n	n	n	x	+	n	n
CC(C)(C)c1ccc(C(CC(=O)O)NC(=O)Cc2ccc(Cl)cc2)cc1 (stereo not given)	n	n	n	x	n	n	x
COc1ccccc1C(=O)N/C(=N/c1nc(C)cc(C)n1)Nc1ccccc1	n	n	n	x	n	n	x
O=CNCCCc1nc2ccccc2n1CCc1ccccc1	n	n	n	x	+	n	n
CC(C)(C)C(=O)NC1CCN(CC(=O)Nc2ccc3c(c2)OCO3)CC1	n	n	n	x	490	n	n
O=C(NCCO)c1c(O)c2cccc3c2n(c1=O)CC3	n	n	n	n	n	n	x
c1ccc(CNc2ccc3ccccc3n2)nc1	n	n	n	n	364.7	n	n
CC(=O)N(C(C)=O)c1c(C#N)c(C)n(-c2ccccc2)c1C(=O)c1ccccc1	n	n	n	n	+	n	n
CCCCNc1c(-c2ccc(OC)c(SC3CCCCC3)c2)nc2cnccn12	n	n	n	x	n	n	x
O=C(Nc1nnc(CC2=CCCCC2)s1)c1cccs1	n	n	n	n	n	n	x
COc1ccc(Cl)cc1NC(=O)C1CCCN(c2cc(C)nc3ncnn23)C1 (stereo not given)	n	n	x	n	733	n	n
CN(C)c1nc(C=C(C#N)C#N)c(Cl)n1-c1ccc(F)cc1	x	n	x	n	x	x	x
O=C(CCCc1nc(-c2ccc(Cl)cc2)no1)NC1CCCCC1	n	n	n	x	861	n	n
CN(CCCNC(=O)CCC(=O)N1CCOc2ccc(Cl)cc21)Cc1ccccc1	n	n	n	x	n	n	x
COc1cc(NC(=O)c2cc(Cl)ccc2Cl)ccc1-c1cc2ccccc2oc1=O	n	n	x	n	406	n	n
Cc1cc(C#Cc2c(-c3ccccc3)n(C)c3ccccc23)ccc1F	n	n	n	x	716	n	n
Cc1nc(-c2ccncc2)sc1C(=O)Nc1ccc(Br)cc1	n	n	n	n	745	n	n
CCC(C)NCCOc1ccccc1C (stereo not given)	n	n	n	n	385.8	n	n
C[C@]1(CC/C(=C/CO)CO)[C@H](CO)CC[C@@]23COC(=O)C2=CCC[C@@H]31	n	x	n	x	n	n	x
CC1CCN(CCCCOc2cccc(Br)c2)CC1	n	n	n	n	373	n	n
